Source: ChEMBL document CHEMBL1153955, “Indolylarylsulfones bearing natural and unnatural amino acids. Discovery of potent inhibitors of HIV-1 non-nucleoside wild type and resistant mutant strains reverse transcriptase and coxsackie B4 virus” (J Med Chem, 2009)

What was measured:
[1] = Cytotoxicity against MDCK cells assessed as drug level causing microscopically detectable alteration of normal cell morphology; assay type: cell-based, Canis lupus familiaris; details: dog
[2] = Cytotoxicity against human HeLa cells assessed as drug level causing microscopically detectable alteration of normal cell morphology after 3 days; assay type: cell-based
Outline: (§1)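 Serial compound dilutions added to confluent HeLa or Vero monolayers. MCC = minimum concentration causing microscopically detectable alteration of cell morphology after 3 days of incubation.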

Influenza A virus H3N2 [3] = experiment: Antiviral activity against influenza H3N2 virus in MDCK cells assessed as reduction of virus-induced cytopathicity by MTS method; assay type: functional, organism-based
[4] = system: Human immunodeficiency virus 1; experiment: Antiviral activity against HIV1 3B in human CEM cells assessed as protection against virus-induced cytopathicity after 4 days; assay type: functional, organism-based; details: Human immunodeficiency virus 1, 3B, CCRF-CEM, 96 h
Outline: (§2)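 CEM cells (~3 × 10⁵ cells/mL) infected with ~100 CCID₅₀ per mL of HIV-1 (IIIB) or HIV-2 (ROD), then seeded into wells containing compound dilutions. After 4 days at 37 °C, syncytium (giant cell) formation was examined microscopically. EC₅₀ = concentration protecting CEM cells from HIV cytopathicity by 50%.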

Feline coronavirus = experiment: Antiviral activity against Feline coronavirus in feline […] cells assessed as inhibition of virus-induced cytopathicity; assay type: functional, organism-based; details: Alphacoronavirus 1
[5] = system: Mammalian orthoreovirus 1; experiment: Antiviral activity against Reovirus 1 in african green monkey Vero cells assessed as protection against virus-induced cytopathicity; assay type: functional, organism-based; details: Mammalian orthoreovirus 1, Vero
Outline: (§3)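 Confluent cell monolayers inoculated with 100 CCID₅₀ virus. After 1-2 h adsorption, residual virus removed and cultures incubated with varying compound concentrations. Cytopathicity scored once it reached completion in untreated infected controls. EC₅₀ = dose reducing virus-induced cytopathogenicity by 50%.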

Felid alphaherpesvirus 1 = experiment: Antiviral activity against Feline herpesvirus in feline […] cells assessed as inhibition of virus-induced cytopathicity; assay type: functional, organism-based
Influenza A virus H3N2 [6] = experiment: Antiviral activity against influenza H3N2 virus in MDCK cells assessed as reduction of virus-induced cytopathicity by visual cytopathic effect scoring method; assay type: functional, organism-based
Vaccinia virus = experiment: Antiviral activity against Vaccinia virus Lederle in human HEL cells assessed as protection against virus-induced cytopathicity; assay type: functional, organism-based; details: Orthopoxvirus vaccinia
Punta Toro virus = experiment: Antiviral activity against Punta Toro virus in african green monkey Vero cells assessed as protection against virus-induced cytopathicity; assay type: functional, organism-based; outline: as §3
[7] = Cytotoxicity against feline CRFK cells by MTS assay; assay type: cell-based, Felis catus; details: cat
[8] = system: Vesicular stomatitis virus; experiment: Antiviral activity against VSV in human HEL cells assessed as protection against virus-induced cytopathicity; assay type: functional, organism-based
Sindbis virus = experiment: Antiviral activity against Sindbis virus in african green monkey Vero cells assessed as protection against virus-induced cytopathicity; assay type: functional, organism-based; outline: as §3
[9] = system: Human immunodeficiency virus 2; experiment: Antiviral activity against HIV2 ROD in human CEM cells assessed as protection against virus-induced cytopathicity after 4 days; assay type: functional, organism-based; details: Human immunodeficiency virus 2, ROD, CCRF-CEM, 96 h; outline: as §2
Human respirovirus 3 = experiment: Antiviral activity against Parainfluenza virus type 3 in african green monkey Vero cells assessed as protection against virus-induced cytopathicity; assay type: functional, organism-based; details: Human respirovirus 3, Vero; outline: as §3
[10] = Cytotoxicity against african green monkey Vero cells assessed as drug level causing microscopically detectable alteration of normal cell morphology after 3 days; assay type: cell-based; details: chlorocebus sabaeus; outline: as §1
[11] = target: Human immunodeficiency virus type 1 reverse transcriptase (Human immunodeficiency virus 1, UniProt Q72547); experiment: Inhibition of HIV1 reverse transcriptase p66/p51; details: read-out: IC50
Human alphaherpesvirus 1 [12] = experiment: Antiviral activity against thymidine kinase deficient and acyclovir resistant HSV1 KOS in human HEL cells assessed as protection against virus-induced cytopathicity; assay type: functional, organism-based; details: Human alphaherpesvirus 1, KOS
[13] = target: Human immunodeficiency virus type 1 reverse transcriptase (Human immunodeficiency virus 1, UniProt Q72547, L100I); experiment: Inhibition of HIV1 reverse transcriptase p66/p51 L100I mutant; details: read-out: IC50
Outline: (§4)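 Substrate was 0.5 µg poly(rA)/oligo(dT) 10:1 (0.3 µM 3′-OH ends) with 10 µM [³H]dTTP, at 37 °C. Acid-precipitable radioactivity was counted on GF/C filters after TCA washes.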

[14] = target: Human immunodeficiency virus type 1 reverse transcriptase (Human immunodeficiency virus 1, UniProt Q72547, Y181I); experiment: Inhibition of HIV1 reverse transcriptase p66/p51 Y181I mutant; details: read-out: IC50; outline: as §4
Influenza B virus [15] = experiment: Antiviral activity against influenza B virus in MDCK cells assessed as reduction of virus-induced cytopathicity by visual cytopathic effect scoring method; assay type: functional, organism-based
Influenza A virus [16] = experiment: Antiviral activity against influenza H1N1 virus in MDCK cells assessed as reduction of virus-induced cytopathicity by MTS method; assay type: functional, organism-based; details: Influenza A virus, H1N1, MDCK
Coxsackievirus B4 [17] = experiment: Antiviral activity against Coxsackievirus B4 in african green monkey Vero cells assessed as protection against virus-induced cytopathicity; assay type: functional, organism-based; details: Enterovirus B; outline: as §3
[18] = system: Respiratory syncytial virus; experiment: Antiviral activity against RSV Long in human HeLa cells assessed as protection against virus-induced cytopathicity; assay type: functional, organism-based; outline: as §3
[19] = Antiproliferative activity against human Molt4/C8 cells after 3 days; assay type: cell-based; details: MOLT-4, 72 h
Outline: (§5)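 Cells seeded at 5 × 10⁴ to 7.5 × 10⁴ cells/200 µL with or without serial compound dilutions; incubated at 37 °C for 2 days (L1210) or 3 days (Molt4/C8, CEM). Cell numbers counted with a Coulter counter. CC₅₀ = concentration reducing proliferation by 50% versus untreated controls, read from plots of cell number (% of control) against concentration. Means of at least two independent experiments.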

[20] = Cytotoxicity against human HEL cells assessed as drug level causing microscopically detectable alteration of normal cell morphology after 3 days; assay type: cell-based
[21] = system: Vesicular stomatitis virus; experiment: Antiviral activity against VSV in human HeLa cells assessed as protection against virus-induced cytopathicity; assay type: functional, organism-based
Coxsackievirus B4 [22] = experiment: Antiviral activity against Coxsackievirus B4 in human HeLa cells assessed as protection against virus-induced cytopathicity; assay type: functional, organism-based; details: Enterovirus B; outline: as §3
Influenza A virus [23] = experiment: Antiviral activity against influenza H1N1 virus in MDCK cells assessed as reduction of virus-induced cytopathicity by visual cytopathic effect scoring method; assay type: functional, organism-based
[24] = Cytotoxicity against MDCK cells by MTS assay; assay type: cell-based, Canis lupus familiaris; details: dog
Human alphaherpesvirus 1 [25] = experiment: Antiviral activity against HSV1 KOS in human HEL cells assessed as protection against virus-induced cytopathicity; assay type: functional, organism-based; details: Human alphaherpesvirus 1, KOS
CCRF-CEM = experiment: Antiproliferative activity against human CEM cells after 3 days; assay type: cell-based; details: 72 h; outline: as §5
Human alphaherpesvirus 2 = experiment: Antiviral activity against HSV2 G in human HEL cells assessed as protection against virus-induced cytopathicity; assay type: functional, organism-based; details: Human alphaherpesvirus 2, strain G; outline: as §3
[26] = target: Human immunodeficiency virus type 1 reverse transcriptase (Human immunodeficiency virus 1, UniProt Q72547, K103N); experiment: Inhibition of HIV1 reverse transcriptase p66/p51 K103N mutant; details: read-out: IC50; outline: as §4
Influenza B virus [27] = experiment: Antiviral activity against influenza B virus in MDCK cells assessed as reduction of virus-induced cytopathicity by MTS method; assay type: functional, organism-based
L1210 = experiment: Antiproliferative activity against mouse L1210 cells after 2 days; assay type: cell-based; details: L1210, 48 h; outline: as §5

SMILES | MCC [1] [µM] | MCC at 72 h [2] [µM] | EC50 (Influenza A virus H3N2 [3]) [µM] | EC50 [4] [µM] | EC50 (Feline coronavirus) [µM] | EC50 [5] [µM] | EC50 (Felid alphaherpesvirus 1) [µM] | EC50 (Influenza A virus H3N2 [6]) [µM] | EC50 (Vaccinia virus) [µM] | EC50 (Punta Toro virus) [µM] | CC50 [7] [µM] | EC50 [8] [µM] | EC50 (Sindbis virus) [µM] | EC50 [9] [µM] | EC50 (Human respirovirus 3) [µM] | MCC at 72 h [10] [µM] | IC50 [11] [µM] | EC50 (Human alphaherpesvirus 1 [12]) [µM] | IC50 [13] [µM] | IC50 [14] [µM] | further results
Cc1cc(C)cc(S(=O)(=O)c2c(C(=O)NCCS(N)(=O)=O)[nH]c3ccc(Br)cc23)c1 | 4 | 20 | > 800 | 0.001 | > 4 | > 20 | > 4 | > 800 | > 4 | > 20 | 11.9 | > 4 | > 20 | > 10 | > 20 | ≥ 20 | 0.002 | > 4 | 0.013 | > 40 | EC50 (Influenza B virus [15]): > 800 µM; EC50 (Influenza A virus [16]): > 800 µM; EC50 (Coxsackievirus B4 [17]): 12 µM; EC50 [18]: > 4 µM; IC50 [19]: 11 µM; MCC at 72 h [20]: 20 µM; EC50 [21]: > 4 µM; EC50 (Coxsackievirus B4 [22]): ≥ 4 µM; EC50 (Influenza A virus [23]): > 800 µM; CC50 [24]: 1.9 µM; EC50 (Human alphaherpesvirus 1 [25]): > 4 µM; IC50 (CCRF-CEM): 14 µM; EC50 (Human alphaherpesvirus 2): > 4 µM; IC50 [26]: 0.529 µM; EC50 (Influenza B virus [27]): > 800 µM; IC50 (L1210): 17 µM
Cc1cc(C)cc(S(=O)(=O)c2c(C(=O)NCCC(N)=O)[nH]c3ccc(Br)cc23)c1 | 20 | ≥ 20 | > 4 | 0.0011 | > 4 | > 20 | > 4 | > 4 | > 4 | > 20 | 15.6 | > 4 | > 20 | 23 | > 20 | 100 | 0.086 | > 4 | 0.169 | 8.57 | EC50 (Influenza B virus [15]): > 4 µM; EC50 (Influenza A virus [16]): > 4 µM; EC50 (Coxsackievirus B4 [17]): 16 µM; EC50 [18]: ≥ 20 µM; IC50 [19]: 25 µM; MCC at 72 h [20]: 20 µM; EC50 [21]: > 20 µM; EC50 (Coxsackievirus B4 [22]): 11 µM; EC50 (Influenza A virus [23]): > 4 µM; CC50 [24]: 8.5 µM; EC50 (Human alphaherpesvirus 1 [25]): > 4 µM; IC50 (CCRF-CEM): 36 µM; EC50 (Human alphaherpesvirus 2): > 4 µM; IC50 [26]: 0.42 µM; EC50 (Influenza B virus [27]): > 4 µM; IC50 (L1210): 46 µM
